# Yeast superoxide: reduction of superoxide in aged yeast, primary screen, HTS; superoxide response (% of plate mean), % at 10 µM; 330,000 compounds, 0.18% hits; S. cerevisiae aged cells, superoxide DHE fluorescence; stronger effect = lower value;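 active = superoxide response under a set limit, about three screen SD below normal, cut at about 65% in these data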;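 also: yeast aged for seven days with compound at 30 °C before DHE staining; 100% = average MFI of all compound-treated wells on the plate with controls excluded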
# TRPC6 act: mouse TRPC6 channel activators, primary screen, cell-based, HEK293, membrane potential dye | Short transient receptor potential channel 6 (Mus musculus), Q61143 | HEK293-TRPC6 membrane potential dye fluorescence; stronger effect = higher value | B-score at 10 µM | 310,000 compounds, 0.13% hits;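 active = B-score of the integrated fluorescence ratio above library mean plus 3 SD, and starting fluorescence ratio within library mean plus 5 SD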;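 also: higher score means more depolarization so channel activation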
# Target sequence (Q61143 whole entry, looked up): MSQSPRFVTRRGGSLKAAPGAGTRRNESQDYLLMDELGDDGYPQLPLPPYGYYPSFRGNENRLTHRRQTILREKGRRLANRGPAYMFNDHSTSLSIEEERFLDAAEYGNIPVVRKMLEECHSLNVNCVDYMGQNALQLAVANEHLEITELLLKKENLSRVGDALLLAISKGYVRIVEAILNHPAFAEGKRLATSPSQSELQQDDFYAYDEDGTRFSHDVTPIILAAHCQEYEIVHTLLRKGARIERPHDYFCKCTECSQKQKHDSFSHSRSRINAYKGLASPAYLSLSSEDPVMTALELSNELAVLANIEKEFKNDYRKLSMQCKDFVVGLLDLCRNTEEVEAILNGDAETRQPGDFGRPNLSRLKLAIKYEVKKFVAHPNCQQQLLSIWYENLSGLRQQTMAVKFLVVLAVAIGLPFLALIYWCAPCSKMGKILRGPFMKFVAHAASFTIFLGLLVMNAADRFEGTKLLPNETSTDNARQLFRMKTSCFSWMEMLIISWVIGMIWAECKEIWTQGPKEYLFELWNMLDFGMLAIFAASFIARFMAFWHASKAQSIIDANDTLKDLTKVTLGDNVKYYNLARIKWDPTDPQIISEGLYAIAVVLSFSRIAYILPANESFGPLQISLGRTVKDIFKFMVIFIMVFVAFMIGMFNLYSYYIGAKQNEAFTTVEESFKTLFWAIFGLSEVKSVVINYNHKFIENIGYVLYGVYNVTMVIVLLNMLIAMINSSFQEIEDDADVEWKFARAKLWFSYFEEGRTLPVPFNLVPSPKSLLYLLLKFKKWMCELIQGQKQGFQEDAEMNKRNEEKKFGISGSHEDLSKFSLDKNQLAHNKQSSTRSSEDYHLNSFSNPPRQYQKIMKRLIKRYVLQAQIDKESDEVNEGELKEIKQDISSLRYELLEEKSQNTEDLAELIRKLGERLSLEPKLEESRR
# TRPC4 act: activators of mouse TRPC4 channel, primary screen, Fluo4 calcium, HEK293 TRPC4beta/mu-opioid cells | Short transient receptor potential channel 4 (Mus musculus), Q9QUQ5 | Fluo4 calcium fluorescence; stronger effect = higher value | B-score at 10 µM | 310,000 compounds, 0.49% hits;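 active = B-score above 5 SD of library B-scores, and initial fluorescence ratio not above library mean plus 5 SD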;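 also: positive B-score marks a calcium rise read as TRPC4 activation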
#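 system = HEK293 cells stably co-expressing mouse TRPC4beta and mu-opioid receptor | schedule = Fluo4 dye loading 45 min at room temperature, 110 s recording | measure = B-scored integrated calcium fluorescence ratio | signal = Fluo4 calcium-sensitive dye fluorescence, kinetic, 1 Hz baseline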
# TRPC6 inh: mouse TRPC6 channel inhibitors, primary screen, cell-based, HEK293, membrane potential dye. Short transient receptor potential channel 6 (Mus musculus), Q61143. ACh-evoked depolarization; stronger effect = lower value. B-score at 10 µM. 310,000 compounds, 1.1% hits. AID 2553, 2010;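 active = B-score under library mean minus 3 SD, initial fluorescence not abnormally high, positive integrated signal ratio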;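 also: B-score derived from integrated fluorescence ratio over the kinetic read; more negative B-score means stronger inhibition of depolarization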
# TRPC4 block: inhibitors of mouse TRPC4 channel, primary screen, Fluo4 calcium, HEK293 TRPC4beta/mu-opioid cells. Short transient receptor potential channel 4 (Mus musculus), Q9QUQ5. DAMGO-evoked Fluo4 calcium flux; stronger effect = lower value. B-score at 10 µM. 300,000 compounds, 0.39% hits. AID 2247, 2010;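 active = B-score over 3 SD under the library average, no early fluorescence shift, positive overall ratio signal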
#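 test system = HEK293 cells with stable TRPC4beta plus mu-opioid receptor expression | detection = Fluo4 Ca2+ flux fluorescence | read-out = integrated fluorescence ratio relative to baseline, converted to per-well B score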
# TRPC4 potent: positive allosteric modulators of TRPC4, primary screen, cell-based, mouse TRPC4beta, HEK293 mu-opioid, Fluo-4 calcium | B-score at 10 µM | Short transient receptor potential channel 4 (Mus musculus), Q9QUQ5 | 310,000 compounds, 0.42% hits | DAMGO EC20, Fluo-4 Ca2+ flux; stronger effect = higher value;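 active = B-score of calcium response area above 5 SD of library B-scores, with initial fluorescence ratio within 5 SD of library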;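 also: B-score of integrated fluorescence ratio over time as area under calcium response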
# TRPC4 spec 2: mouse TRPC4 off-target activity of TRPC6 inhibitors, second screen; shares compounds with TRPC6 inh; HEK293 TRPC4/MOR, membrane potential dye fluorescence; channel activated by saturating DAMGO dose; inhibition, % at 10 µM; 920 compounds, 42% hits;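 active = compounds whose fluorescence signal differed from control wells by over 3 SD, either direction, in both duplicate plates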
# TRPC4 spec: mouse TRPC4 modulation by TRPC6 hits, confirmation, selectivity assay for TRPC6 inhibitor project, cell-based, HEK293 TRPC4/mu-opioid, membrane potential dye; membrane potential fluorescence; 920 compounds, 61% hits; activity change, negative = inhibition, % at 10 µM; shares compounds with TRPC6 inh;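 active = rise or fall in signal beyond 3 SD of buffer-only wells in both replicate plates, either sign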;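 also: integrated kinetic ratio of fluorescence range over baseline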
# HEK293 MPD ctr 2-1: nonspecific membrane potential effects, parental HEK293, confirmation, counter-screen for TRPC6 inhibitor project, cell-based, second counter screen. 920 compounds, 31% hits. shares compounds with TRPC6 inh. signal change vs control, % at 10 µM. parental HEK293 membrane potential dye fluorescence; maximal acetylcholine challenge after compound addition;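 active = membrane potential signal moving either way by over 3 SD of the maximum-effect control, in both duplicate plates, meaning non-specific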
# HEK293 MPD ctr-1: membrane potential modulation in parental HEK293, confirmation, counter-screen for TRPC6 inhibitor project, cell-based. shares compounds with TRPC6 inh. parental HEK293 membrane potential dye fluorescence. membrane potential signal change, % at 10 µM. 920 compounds, 60% hits. AID 2780, 2010;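 active = membrane potential signal shifting up or down by more than 3 SD of buffer-only wells, on both duplicate plates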
# HEK293 MPD ctr-2: parental HEK293 membrane potential modulation, confirmation, counter-screen for TRPC6 modulator project, cell-based | shares compounds with TRPC6 inh | AID 488924, 2010 | membrane potential signal change, % at 10 µM | membrane potential dye fluorescence | 2,400 compounds, 51% hits;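 active = membrane potential signal moves up or down beyond 5 SD from buffer-only wells, on both duplicate plates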
# HEK293 MPD ctr 2-2: second check of TRPC6 modulator effects in parental HEK293 cells | shares compounds with TRPC6 inh | membrane potential dye fluorescence; after compound, maximal acetylcholine stimulation | inhibition, % at 10 µM | 2,400 compounds, 14% hits | AID 488926;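 active = membrane potential signal drops by more than 5 SD from the mean control signal, in both duplicate plates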;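 also: plate controls were acetylcholine ECmax control wells for no effect and buffer only wells for full effect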
# TRPC4 ctr mod: TRPC4 modulation by TRPC6 hit compounds, confirmation, selectivity assay for TRPC6 modulator project, cell-based, HEK293 TRPC4/mu-opioid, membrane potential dye, mouse; shares compounds with TRPC6 inh; membrane potential fluorescence; percent change from control (negative = decrease, positive = increase), % at 10 µM; 2,400 compounds, 69% hits; AID 488927, 2010;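 active = membrane potential signal moved up or down beyond 5 SD of buffer control wells, in both duplicate plates, actives on both sides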;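 also: plate controls were assay buffer wells for no effect and DAMGO maximal-effect wells for full effect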
# TRPC4 ctr inh 2: second check of whether TRPC6 modulators also affect mouse TRPC4; shares compounds with TRPC6 inh; HEK293 TRPC4/mu-opioid, membrane potential dye fluorescence; stimulated with maximal-effect DAMGO; inhibition, % at 10 µM; 2,400 compounds, 55% hits;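 active = drop in membrane potential signal beyond 5 SD of the control wells in both duplicate plates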;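 also: TRPC4 counter screen for TRPC6 hits run under conditions tuned for TRPC6 not TRPC4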
# TRPC6 block conf: mouse TRPC6 channel inhibitors, confirmation, HEK293 cells, membrane potential dye, duplicate | 3,300 compounds, 43% hits | shares compounds with TRPC6 inh | ACh-evoked depolarization | inhibition, % at 10 µM;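 active = fluorescence ratio falls more than 5 SD below the full-stimulation control mean, in both duplicate runs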;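 also: integrated fluorescence ratio of peak minus minimum over baseline after agonist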
# TRPC6 act confirm: mouse TRPC6 channel activators, confirmation, HEK293 cells, membrane potential dye, duplicate | 2,800 compounds, 11% hits | AID 488961, 2010 | activation, % at 10 µM | HEK293-TRPC6 membrane potential dye fluorescence, FDSS | shares compounds with TRPC6 inh;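 active = ratio signal rise beyond 5 SD above unstimulated control wells' mean, seen in both duplicate runs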;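 also: plate controls were buffer EC0 wells for no effect and acetylcholine ECmax response for full effect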
# * hit, by the source's call; i = inactive; / = no result given; + = active, no number; ! = not active in a repeat. The list is not random: actives were taken first. Their share in the collection is about 2.3%.
SMILES,Yeast superoxide,TRPC6 act,TRPC4 act,TRPC6 inh,TRPC4 block,TRPC4 potent,TRPC6 block conf,TRPC6 act confirm,others
O=C1/C(=C\c2cc([N+](=O)[O-])ccc2O)SC(=S)N1Cc1ccc(Cl)cc1,128,51*,137*,i,i,21*,i,178%*,HEK293 MPD ctr-2=+;HEK293 MPD ctr 2-2=i;TRPC4 ctr mod=284%*;TRPC4 ctr inh 2=i
Cc1cc(NC(=O)CCCn2nc([N+](=O)[O-])c(Cl)c2C)no1,109,i,i,i,i,i,/,/,
CC(O)[C@H]1CNCCN1CCc1cc(C(F)(F)F)cc(C(F)(F)F)c1 (some centres undefined),97,i,i,i,i,i,/,/,
O=C(Nc1ccccc1)Nc1scc2c1c(=O)oc1ccccc12,90,i,i,i,i,i,/,/,
CC(=O)c1cccc(NC(=O)N2CCC(NC(=O)c3ccco3)CC2)c1,86,i,i,i,i,i,/,/,
O=C(NCC1CCN(c2ccc(S(=O)(=O)N3CCOCC3)cc2)CC1)c1cccc(Cl)c1,108,i,i,-6.3*,i,i,45%*,i,HEK293 MPD ctr-2=i;HEK293 MPD ctr 2-2=i;TRPC4 ctr mod=-30%*;TRPC4 ctr inh 2=i
Cc1csc(NC(=O)c2cc(=O)[nH]c3ccccc23)n1,95,i,i,i,i,i,/,/,
COc1cc(C(=O)NNC(=S)NC(=O)c2ccccc2C)cc(OC)c1OC,95,i,i,i,i,i,/,/,
CCCC(=O)NC(c1ccc2c(c1)OCO2)c1cc(Cl)c2cccnc2c1O (centres undefined),155,i,i,-5.8*,i,i,i,i,HEK293 MPD ctr-2=118%*;HEK293 MPD ctr 2-2=i;TRPC4 ctr mod=i;TRPC4 ctr inh 2=i
OCCN1CCN(c2nc(NCc3ccco3)c3ccccc3n2)CC1,95,i,i,-6*,i,i,i,i,HEK293 MPD ctr-2=-228%*;HEK293 MPD ctr 2-2=i;TRPC4 ctr mod=-38%*;TRPC4 ctr inh 2=57%*
CC(=O)c1ccc(OCCCN2CCCCC2)cc1,99,i,i,-5.1*,i,i,i,i,HEK293 MPD ctr-2=i;HEK293 MPD ctr 2-2=i;TRPC4 ctr mod=i;TRPC4 ctr inh 2=i
Nc1nc(SCc2ccccc2)n[nH]1,115,i,i,i,i,i,/,/,
O=[N+]([O-])c1ccc(C2CCCC/C2=N\OCc2cccc(F)c2)c([N+](=O)[O-])c1 (centres undefined),101,i,i,i,i,i,/,/,
CC1CCC(C(C)C)C(OC(=O)Cn2c(-c3ccccc3)[n+](C)c3ccccc32)C1 (centres undefined),104,12*,i,-5.6*!,i,i,63%*,176%*,HEK293 MPD ctr-2=506%*;HEK293 MPD ctr 2-2=i;TRPC4 ctr mod=110%*;TRPC4 ctr inh 2=60%*
O=C1c2cccc3c(Nc4ccccc4Cl)c([N+](=O)[O-])cc(c23)C(=O)N1CCO,89,i,i,-10*,i,i,47%*,i,HEK293 MPD ctr-2=-100%*;HEK293 MPD ctr 2-2=i;TRPC4 ctr mod=-26%*;TRPC4 ctr inh 2=81%*
CCOC(=O)c1c(C)n(C)c2ccc(OC)c(NC(=O)CN3CCN(Cc4ccccc4)CC3)c12,86,i,i,-5.7*,i,i,i,i,HEK293 MPD ctr-2=i;HEK293 MPD ctr 2-2=i;TRPC4 ctr mod=8.5%*;TRPC4 ctr inh 2=39%*
CCOC(=O)CCCCCN1C(=O)c2cccc3cccc(c23)C1=O,106,i,i,i,i,i,/,/,
CCOC(=O)Cn1c(-c2ccccn2)nc2ccccc21,99,i,i,i,i,i,/,/,
COC(=O)c1ccccc1NC(=O)CN1CCN(Cc2ccccc2)CC1,106,15*,i,i,i,i,i,142%*,HEK293 MPD ctr-2=384%*;HEK293 MPD ctr 2-2=i;TRPC4 ctr mod=60%*;TRPC4 ctr inh 2=40%*
Cc1cccc(C(=O)NC(=S)NCc2ccccc2)c1,92,i,i,i,i,i,/,/,
CN(C)CCNC(=O)C(=O)C1C(=O)Nc2ccccc21 (centres undefined),98,i,i,i,i,i,/,/,
CCN(c1ccc(NC(=O)c2ccc(Cl)nc2)cc1)C(C)C,103,i,i,-6.5*,i,i,i,i,HEK293 MPD ctr-2=i;HEK293 MPD ctr 2-2=i;TRPC4 ctr mod=i;TRPC4 ctr inh 2=i

# Source: PubChem
